Screening data deposited in PubChem by several laboratories.
Only some compounds are listed: those with a hit (about 3.4% of all), similar ones and a draw of the others.
RanGTP-Impb inh = inhibitors of RanGTP-importin-beta interaction, primary screen, biochemical, FRET, CFP-Ran, YFP-importin-beta, homogeneous; cell-free CFP-Ran/YFP-importin-beta FRET ratio; AID 2216; 300,000 tested, 1.1% active; inhibition, % (concentration not given with the values);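 active = more than half of the replicate wells show a fall in the fluorescence ratio signal beyond about 16%, limit read from the data, passing the limit was not always enough; inconclusive = exactly half of the replicate wells pass the set limit; inactive = fewer than half of replicates pass the limit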
Runt-SMMHC FRET = inhibitors of human RUNX1 Runt domain binding to CBFb-SMMHC. AID 1434. Q01196+Q13951. 220,000 tested, 0.74% active. inhibition, % at 20 µM. Cerulean-Runt/Venus-CBFb-SMMHC FRET ratio 530/480, 1 h;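 active = mean inhibition across duplicate retests at 20 µM reaching about 50%, limit read from the data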;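 also: inhibitors lower the FRET ratio by blocking Runt binding to CBFb-SMMHC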
Runt-CBFb FRET = Runt domain-CBFb interaction inhibition. 220,000 tested, 0.46% active. inhibition, % at 20 µM. Cerulean-Runt/Venus-CBFb FRET ratio 530/480, 1 h. AID 1496;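 active = inhibition over about 50% at 20 µM in the single-dose screen, limit read from the data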
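Doses: 20 µM compound in 1% DMSO | Material: Cerulean-labeled Runt domain protein | Amount: Each fluorescent fusion protein 100 nM | Schedule: Two 1 h room-temperature incubations shielded from light | Measured by: FRET fluorescence | Evaluation: Loss of energy transfer signal | Controls: Unlabeled CBFb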
Wee1 degr inh = human Wee1 degradation inhibition, primary screen; HeLa Luc-Wee1K328M stability, luciferase luminescence; 100% = proteasome inhibitor MG132 effect; P30291; reporter increase, % at 5 µM; 220,000 tested, 1.2% active;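 active = activation above the mean of all tested compounds plus 3 SD, set per screening run, cut at about 8.8% in these data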;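 also: cells exposed to compound for 20 h before luminescence read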
HMGR II inh = E. faecalis class II HMG-CoA reductase inhibition | purified E. faecalis HMGR, NADPH absorbance 340 nm kinetic | inhibition, % at 10 µM | 190,000 tested, 0.41% active;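 active = inhibition above a set limit, the median over all tested compounds plus 3 SD, cut at about 9.5% in these data; inconclusive = no clear call, values can overlap the other calls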;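 also: enzyme runs in reverse so mevalonate oxidation gives rising NADPH absorbance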
PHOSPHO1 block = inhibitors of human PHOSPHO1 phosphatase. 290,000 tested, 1.1% active. inhibition, % at 13.3 µM. recombinant PHOSPHO1, absorbance phosphatase assay. Q8TCT1. AID 1565; in the data active = inhibition above about 60%
Target sequence (Q8TCT1 whole entry, looked up): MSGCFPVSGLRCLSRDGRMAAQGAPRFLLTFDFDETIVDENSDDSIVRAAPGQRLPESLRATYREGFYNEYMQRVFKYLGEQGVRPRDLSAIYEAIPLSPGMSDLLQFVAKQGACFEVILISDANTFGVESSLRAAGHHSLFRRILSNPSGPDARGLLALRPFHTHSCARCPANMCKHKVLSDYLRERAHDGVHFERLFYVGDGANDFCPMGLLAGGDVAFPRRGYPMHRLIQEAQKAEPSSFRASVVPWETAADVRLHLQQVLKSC
Hits are given with their value; i = inactive; ? = inconclusive; nt = not tested or not shown.

SMILES	RanGTP-Impb inh	Runt-SMMHC FRET	Runt-CBFb FRET	Wee1 degr inh	HMGR II inh	PHOSPHO1 block
Cc1ccc(SCC(=O)O/N=C(\N)c2cccnc2)cc1	i	nt	nt	nt	nt	i
O=C(CSc1ccsc1[N+](=O)[O-])NCc1ccccc1	i	i	i	i	i	i
Nc1ccc(Oc2ccc3c(c2)OCO3)cc1	i	i	i	i	i	60.9
Cn1c(=O)n(C)c2cc([N+](=O)[O-])c(N3CCN(C(=O)c4ccc(F)cc4)CC3)cc21	i	i	i	i	i	60.0
O=C(/C=C\c1ccc(-c2ccccc2)o1)c1ccccc1	i	i	i	8.8	i	i
COc1cc(/C=C2\COC/C(=C\c3cc(OC)c(OC)c(OC)c3)C2=O)cc(OC)c1OC	i	i	i	127	nt	i
CCN(CC)S(=O)(=O)c1cc(NC(=O)C(C)Nc2ccccc2N2CCOCC2)ccc1C (stereo unspecified)	i	i	i	9.8	i	i
COc1ccc(NCc2ccsc2)cc1	i	nt	nt	nt	nt	nt
Cc1ccc(S(=O)(=O)c2cc3c(=O)n4ccccc4nc3n(C)c2=N)cc1C	173	nt	nt	nt	nt	i
N#CCC(=O)N1CCN(Cc2ccc3c(c2)OCO3)CC1	i	nt	nt	nt	nt	nt
COc1cc(NC(=S)NC(=O)c2ccc(C)cc2C)ccc1NC(=O)c1cccs1	i	i	i	i	i	62
COC(=O)c1c(NC(C)=O)sc(C(=O)Nc2ccccc2)c1C	i	i	i	9.1	i	i
CN(c1ccccc1)S(=O)(=O)c1cccc(C(=O)OCC(=O)NCc2ccco2)c1	i	i	i	i	i	66
O=C(COc1coc(CN2CCN(c3ccc(F)cc3)CC2)cc1=O)NCC1CCCO1 (stereo unspecified)	i	nt	nt	nt	nt	nt
Fc1ccc(C2NC(=S)NC3=C2N2CCC3CC2)cc1 (stereo unspecified)	i	i	i	i	i	76
COc1ccccc1C(=O)NCCn1cc(SCC(=O)Nc2cc(C)on2)c2ccccc21	i	i	i	i	12.6	i
CCSc1nnc(NC(=O)CSc2nccn2-c2cc(C)cc(C)c2)s1	26.2	i	i	i	i	i
Oc1c(CN2CCc3ccccc3C2)cc(Cl)c2cccnc12	23.0	i	i	i	i	i
COc1ccc(NC(=O)NNC(=O)c2ccc3ccccc3c2O)cc1OC	i	nt	nt	nt	nt	i
O=C(Cn1cc([N+](=O)[O-])cn1)N1CCc2ccccc2C1	?	i	i	i	i	61
CC1CCC(NC(=O)N(CCCl)N=O)CC1 (stereo unspecified)	i	nt	nt	nt	nt	nt
O=C(C(=O)N1CCN(c2ccccc2)CC1)c1c[nH]c2ccccc12	i	i	i	10.8	i	i
CCOc1cc(/C=C/C(=O)c2ccc(OC)c(CN3CCOCC3)c2)cc(Br)c1O	i	nt	nt	nt	nt	i
CC(C)CC(=O)NC(=S)Nc1ccc(S(=O)(=O)N2CCCC2)cc1	i	i	i	i	i	i
Cc1cccc(N(Cc2ccccc2)C(=O)CSC(C)C(=O)Nc2cc(C)on2)c1 (stereo unspecified)	i	nt	nt	nt	nt	nt
SMILES	RanGTP-Impb inh	Runt-SMMHC FRET	Runt-CBFb FRET	Wee1 degr inh	HMGR II inh	PHOSPHO1 block
CC(C)OCCCn1c(=N)c(S(=O)(=O)c2ccccc2)cc2c(=O)n3ccccc3nc21	i	nt	nt	nt	nt	i
Cc1ccccc1N1CCN(C2CCCN(C(=O)c3snnc3C)C2)CC1 (stereo unspecified)	i	nt	nt	nt	nt	i
CN1CCN(C(=O)c2cnn3c(C(F)(F)F)cc(-c4ccc5c(c4)OCO5)nc23)CC1	i	i	i	i	i	i
O=C(O)CCc1ccc(-c2ccc(F)cc2)n1CC1CCCO1 (stereo unspecified)	i	i	i	i	i	i
N#Cc1c(NC(=O)/C=C/C(=O)O)sc2c1CCN(Cc1ccccc1)C2	141	nt	nt	nt	nt	i
C=CCOC(=O)C1=C(C)OC(N)=C(C#N)C1c1ccc2c(c1)OCO2 (stereo unspecified)	24.9	i	i	i	i	i
Fc1ccc(Nc2nc3ccccc3s2)cc1	i	i	i	i	i	i
O=C(OCc1cccc([N+](=O)[O-])c1)c1ccc[nH]c1=O	i	nt	nt	nt	nt	i
Cc1ccnc(Sc2ccc([N+](=O)[O-])cn2)n1	i	i	i	i	i	i
COCCn1c(C)cc(C(=O)CSc2nnc(-c3cccnc3)n2-c2ccccc2F)c1C	i	i	i	i	i	90
CC1CCCN(C(=O)CCCn2c(=S)[nH]c3ccccc3c2=O)C1 (stereo unspecified)	?	i	i	9.7	i	i
CN1CCc2c(sc3c2C(=O)NC(c2ccc(-c4cccc(Cl)c4)o2)N3)C1 (stereo unspecified)	102.6	85.4	115.1	i	i	i
CSc1nc(N)c2c(n1)OC(N)=C(C#N)C2c1cccnc1 (stereo unspecified)	105	i	i	i	i	i
CCOC(=O)/C(N=Nc1c(C)n(C)n(-c2ccccc2)c1=O)=C(\C)O	i	i	i	8.9	i	i
Cc1ccc(-c2nnc(SCc3ccc(C#N)cc3)n2Cc2ccco2)cc1	i	i	i	i	i	100.4
CCN(CC)CCCN=C(C)C1=C(O)c2ccccc2C1=O	i	i	i	i	nt	i
CN1CCc2c(sc3c2C(=O)NC(/C=C\c2ccccc2)N3)C1 (stereo unspecified)	121	70	118	i	nt	i
Cc1cc(C(=O)CSc2nn3c(=O)c(C(C)(C)C)nnc3s2)c(C)n1-c1ccc(F)cc1	i	i	i	i	i	102
Cc1coc2cc3oc(=O)c(CCC(=O)N4CCC(C(=O)O)(c5ccccc5)CC4)c(C)c3cc12	i	nt	nt	nt	nt	i
O=C(c1ccc(N2CCOCC2)c([N+](=O)[O-])c1)N1CCCCC1	i	nt	nt	nt	nt	74.0
CC(C)[C@H](NC(=O)N1c2ccccc2NC(=O)[C@@H]1C(C)C)C(=O)N[C@H](Cc1ccccc1)C(=O)O	i	nt	nt	nt	nt	65
Cn1c(=N)c(S(=O)(=O)c2ccccc2)cc2c(=O)n3ccccc3nc21	nt	62	i	i	i	i
S=c1[nH]nc(-c2cccc(Cl)c2)n1Cc1ccccc1	i	i	i	i	i	68.9
CCc1cccc(NC(=O)CSc2nc3c(c(=O)[nH]2)CCCC3)c1	i	i	i	i	i	i
CC(=O)NCc1ccc(S(=O)(=O)NC(C)CCc2ccccc2)cc1 (stereo unspecified)	i	nt	nt	nt	nt	i
COc1ccc(CCNS(=O)(=O)c2ccc([N+](=O)[O-])cc2)cc1OC	?	nt	nt	nt	nt	i
CCOC(=O)C1CN(S(=O)(=O)c2ccc(C)cc2)C1	i	i	i	i	i	i
CC(=O)NC(CC(=O)OC(C)C(=O)Nc1ccc(Cl)cn1)c1ccccc1 (stereo unspecified)	i	nt	nt	nt	nt	nt
Cc1[nH][nH]c(=O)c1C(c1ccc(-c2ccc(Cl)cc2Cl)o1)c1c(C)[nH][nH]c1=O	nt	i	i	i	10	64
CC1CCCCC1NC(=O)CN(C)S(=O)(=O)c1ccc2c(c1)c(=O)n(C)c(=O)n2C (stereo unspecified)	i	nt	nt	nt	nt	i
